Assay results published in ChEMBL document CHEMBL3351945, “Effect of dehydroepiandrosterone derivatives on the activity of 5α-reductase isoenzymes and on cancer cell line PC-3” (Bioorg Med Chem, 2014).
Calls of active or inactive are those of the source. No cut-off for these calls is given here.

What was measured:
[1] = molecular target: T1, 3-oxo-5-alpha-steroid 4-dehydrogenase 1 (Rattus norvegicus, UniProt P24008); assay: Inhibition of rat liver 5alpha-reductase type 1 assessed as conversion of [3H]testosterone to dihydrotestosterone
T1 sequence (P24008 whole entry): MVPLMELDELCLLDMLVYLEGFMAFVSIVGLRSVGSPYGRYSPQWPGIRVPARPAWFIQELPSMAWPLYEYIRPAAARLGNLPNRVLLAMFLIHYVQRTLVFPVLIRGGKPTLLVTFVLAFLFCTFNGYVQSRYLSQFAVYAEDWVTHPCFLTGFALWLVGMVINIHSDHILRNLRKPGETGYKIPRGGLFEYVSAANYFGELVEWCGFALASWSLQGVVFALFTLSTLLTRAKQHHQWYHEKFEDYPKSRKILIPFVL
Method in brief: (§1)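 Each reaction contained 1 mM DTT in 40 mM sodium phosphate, 2 nM [3H]T and 2 mM NADPH. Type 1 ran at pH 8.0 with 6.31 µM T added and 90 µg solubilized rat liver microsomal protein. Type 2 ran at pH 6.5 with 50 µg human prostate membrane protein. Inhibitors were tested at 1e-11–1e-3 M, in duplicate, 60 min at 37.5 °C. Reactions were stopped with dichloromethane, DHT separated by TLC and radioscanned, and IC50 taken from inhibition curves.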

[2] = molecular target: T2, 3-oxo-5-alpha-steroid 4-dehydrogenase 2 (Homo sapiens, UniProt P31213); assay: Inhibition of human prostate 5alpha-reductase type 2 assessed as conversion of [3H]testosterone to dihydrotestosterone; design: species or system Prostate gland; method in brief: as §1
T2 sequence (P31213 whole entry): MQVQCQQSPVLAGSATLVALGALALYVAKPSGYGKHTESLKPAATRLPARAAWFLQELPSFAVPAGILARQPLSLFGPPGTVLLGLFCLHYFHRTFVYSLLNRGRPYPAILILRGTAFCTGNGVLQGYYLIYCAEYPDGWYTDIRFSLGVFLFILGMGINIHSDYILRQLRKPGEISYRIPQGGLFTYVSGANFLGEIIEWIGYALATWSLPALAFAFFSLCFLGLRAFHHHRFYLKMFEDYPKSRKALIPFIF

[3] = tested on: PC-3; assay: (§2) Cytotoxicity against human PC3 cells assessed as growth inhibition at 50 uM after 48 hrs by SRB assay; type: functional
Method in brief: (§3)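 PC-3 cells (NCI) were grown in RPMI-1640 with 10% FBS, 2 mM L-glutamine, antibiotics/amphotericin B and 1% nonessential amino acids at 37 °C in 5% CO2. Viability exceeded 95% (trypan blue). Cells were seeded at 5000–10000/well, given 24 h, then exposed 48 h to 50 µM compound. Cells were fixed in cold TCA, stained with 0.4% SRB and read at 515 nm after Tris solubilization. Inhibition = 100 − (sample/vehicle absorbance × 100).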

[4] = Cytotoxicity against Swiss mouse primary peritoneal macrophages assessed as growth inhibition at 50 uM after 48 hrs by MTT assay; conditions: for growth inhibition (GI): peritoneal macrophage cell, 48 h, 50 µM; for inhibition at 48 h, 50 µM: Swiss, primary peritoneal macrophages, read-out: GI
[5] = as §2; type: functional; conditions: PC-3, 48 h, read-out: GI; method in brief: as §3

Row | Structure (SMILES) | IC50 ([1]; read-out: IC50) [µM] | IC50 [2] | growth inhibition (GI) [3] | growth inhibition (GI) [4] | IC50 [1] | IC50 ([2]; read-out: IC50) [µM] | inhibition of growth at 50 µM [5] [%] | inhibition at 48 h, 50 µM [4] [%]
1 | C[C@]12CC[C@H](OC(=O)C3CCCCC3)CC1=CC[C@@H]1[C@@H]2CC[C@]2(C)C(n3ccnc3)=C(C=O)C[C@@H]12 | 300 | Not Active | inactive | Non-toxic |  |  |  | 
2 | C[C@]12CC[C@H](OC(=O)C3CCCC3)CC1=CC[C@@H]1[C@@H]2CC[C@]2(C)C(n3ccnc3)=C(C=O)C[C@@H]12 | 265 | Not Active | inactive | Non-toxic |  |  |  | 
3 | CC(=O)O[C@H]1CC[C@@]2(C)C(=CC[C@@H]3[C@@H]2CC[C@]2(C)C(Cl)=C(C=O)C[C@@H]32)C1 |  |  | inactive | Non-toxic | Not Active | 0.05 |  | 
4 | C[C@]12CC[C@H](OC(=O)C3CCCCCC3)CC1=CC[C@@H]1[C@@H]2CC[C@]2(C)C(n3ccnc3)=C(C=O)C[C@@H]12 | 320 | Not Active | inactive | Non-toxic |  |  |  | 
5 | CC(=O)O[C@H]1CC[C@@]2(C)C(=CC[C@@H]3[C@@H]2CC[C@]2(C)C(n4ccnc4)=C(C=O)C[C@@H]32)C1 |  | Not Active |  |  | Not Active |  | 56.5 | 36.2
6 | CC(C)(C)NC(=O)[C@H]1CC[C@H]2[C@@H]3CC[C@H]4NC(=O)C=C[C@]4(C)[C@H]3CC[C@]12C [FINASTERIDE] | 630 |  | inactive | Non-toxic |  |  |  | 
7 | C[C@]12CC[C@H](OC(=O)C3CCCC3)CC1=CC[C@@H]1[C@@H]2CC[C@]2(C)C(Cl)=C(C=O)C[C@@H]12 |  |  | inactive | Non-toxic | Not Active | 0.05 |  | 
8 | C[C@]12CC[C@H](OC(=O)C3CC3)CC1=CC[C@@H]1[C@@H]2CC[C@]2(C)C(n3ccnc3)=C(C=O)C[C@@H]12 | 200 | Not Active |  |  |  |  | 100 | 41.5
9 | C[C@]12CC[C@H](OC(=O)C3CCCCCC3)CC1=CC[C@@H]1[C@@H]2CC[C@]2(C)C(Cl)=C(C=O)C[C@@H]12 |  |  | inactive | Non-toxic | Not Active | 0.015 |  | 
10 | C[C@]12CC[C@H](OC(=O)c3ccc(I)cc3)CC1=CC[C@@H]1[C@@H]2CC[C@]2(C)C(n3ccnc3)=C(C=O)C[C@@H]12 | 300 | Not Active | inactive | Non-toxic |  |  |  | 
11 | C[C@]12CC[C@H](OC(=O)C3CCCCC3)CC1=CC[C@@H]1[C@@H]2CC[C@]2(C)C(Cl)=C(C=O)C[C@@H]12 |  |  | inactive | Non-toxic | Not Active | 0.008 |  | 
12 | C[C@]12CC[C@H](OC(=O)C3CCC3)CC1=CC[C@@H]1[C@@H]2CC[C@]2(C)C(n3ccnc3)=C(C=O)C[C@@H]12 | 250 | Not Active | inactive | Non-toxic |  |  |  | 
13 | CC(=O)N1CCN(c2ccc(OCC3COC(Cn4ccnc4)(c4ccc(Cl)cc4Cl)O3)cc2)CC1 (stereo not given) [KETOCONAZOLE] |  | Not Active |  |  |  |  | 85.4 | 41.5
14 | C[C@]12CC[C@H](OC(=O)c3ccc(F)cc3)CC1=CC[C@@H]1[C@@H]2CC[C@]2(C)C(n3ccnc3)=C(C=O)C[C@@H]12 | 320 | Not Active |  |  |  |  | 100 | 30.1
15 | C[C@]12CC[C@H](OC(=O)c3ccc(Cl)cc3)CC1=CC[C@@H]1[C@@H]2CC[C@]2(C)C(n3ccnc3)=C(C=O)C[C@@H]12 | 100 | Not Active |  |  |  |  | 98.2 | 29.2
16 | C[C@]12CC[C@H](OC(=O)C3CC3)CC1=CC[C@@H]1[C@@H]2CC[C@]2(C)C(Cl)=C(C=O)C[C@@H]12 |  |  | inactive | Non-toxic | Not Active | 0.0032 |  | 
17 | C[C@]12CC[C@H](OC(=O)C3CCC3)CC1=CC[C@@H]1[C@@H]2CC[C@]2(C)C(Cl)=C(C=O)C[C@@H]12 |  |  | inactive | Non-toxic | Not Active | 0.013 |  | 
18 | C[C@]12CC[C@H](OC(=O)c3ccc(Br)cc3)CC1=CC[C@@H]1[C@@H]2CC[C@]2(C)C(n3ccnc3)=C(C=O)C[C@@H]12 | 94.5 | Not Active |  |  |  |  | 100 | 40.3
